Data set [1] can be described thus: Solubility of the compound in phosphate buffer at pH 3.2. The class given is physicochemical.
A short description of data set [2]: Solubility of the compound in DMSO. The data set is classed as physicochemical.
Data set [3] in a line: Solubility of the compound in water. The class given is physicochemical. As to conditions: buffer.
Data set [4] can be described thus: Solubility of the compound in ethanol. The data set is classed as physicochemical.
In data set [5] the target is T1, Gamma-aminobutyric acid receptor subunit alpha-1/beta-2/beta-3/gamma-2 (Rattus norvegicus) (UniProt P18508+P62813+P63079+P63138). The data set is described as follows: Inverse agonist activity at GABA alpha1beta2beta3gamma2 receptor Bzd binding site in Sprague-Dawley rat cerebellar granule cells assessed as decrease in GABA-activated chloride currents at 0.47 uM by whole-cell patch clamp technique relative to control. The method in brief:
(§1)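 Whole-cell patch clamp on cultured rat cerebellar granule cells. Peak, rapidly desensitizing chloride current evoked by 10 μM GABA, recorded with and without test compound. Compounds applied at 1 μM, or at 0.47 μM where solubility limited. Change expressed as percent of the current with GABA alone (E %), mean ± SEM. Student's t-test against GABA alone.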
In general terms: In patch-clamp work, channel activity is measured electrically.

The target of data set [6] is T1, Gamma-aminobutyric acid receptor subunit alpha-1/beta-2/beta-3/gamma-2 (Rattus norvegicus). Kind of data set: Agonist activity at GABA alpha1beta2beta3gamma2 receptor Bzd binding site in Sprague-Dawley rat cerebellar granule cells assessed as increase in GABA-activated chloride currents at 1 uM by whole-cell patch clamp technique relative to control. The method in brief:
as §1

Data set [7] has the same target. The data set is described as follows: Inverse agonist activity at GABA alpha1beta2beta3gamma2 receptor Bzd binding site in Sprague-Dawley rat cerebellar granule cells assessed as decrease in GABA-activated chloride currents at 1 uM by whole-cell patch clamp technique relative to control. Put shortly:
as §1

Data set [8] in a line: Drug metabolism assessed as decarboxylated metabolite formation. The class given is ADME.

In the case of `Cc1ccc(N2CCN(C(=O)CC3c4ccccc4C(=O)N3c3ccc([N+](=O)[O-])cn3)CC2)cc1.Cl` (stereo not given), the solubility entry in data set [1] is recorded as “Soluble”; in data set [2], “Insoluble”; in data set [3], “Soluble”; in data set [4] it was “Soluble”.
For the compound `CN1CCN(C(=O)CC2c3ccccc3C(=O)N2c2ccc(N)cn2)CC1.Cl` (stereo not given), the solubility entry is “Soluble” in data set [1], “Insoluble” in data set [2], “Soluble” in data set [3] and “Soluble” in data set [4]. Also, the Efficacy in data set [5] worked out at 23%.
On to `CN1CCN(C(=O)CC2c3ccccc3C(=O)N2c2ccc(Br)cn2)CC1.Cl` (stereo not given), for which the solubility entry in data set [1], in data set [2], in data set [3] and in data set [4] was “Soluble” throughout. Besides, in data set [6], the Efficacy came to 26%.
Take `Cl.O=C(CC1c2ccccc2C(=O)N1c1ccc([N+](=O)[O-])cn1)N1CCN(c2ccc(Cl)cc2)CC1` (stereo not given): the solubility entry in data set [1], in data set [2], in data set [3] and in data set [4] was “Soluble” in each case. Besides, in data set [7], the Efficacy is 36%.
As for `CN1CCN(C(=O)CC2c3ccccc3C(=O)N2c2ccccn2)CC1.Cl` (stereo not given), the solubility entry in data set [1], in data set [2], in data set [3] and in data set [4] was “Soluble” each time. Further, the Efficacy in data set [6] stood at 20%.
Regarding `CN1CCN(C(=O)CC2c3ccccc3C(=O)N2c2ccc([N+](=O)[O-])cn2)CC1.Cl` (stereo not given), the solubility result in data set [1], in data set [2], in data set [3] and in data set [4] was “Soluble” throughout. Also, the Efficacy in data set [6] came out at 34%.
Regarding `Cl.O=C(CC1c2ccccc2C(=O)N1c1ccc([N+](=O)[O-])cn1)N1CCN(c2ccc(F)cc2)CC1` (stereo not given), the solubility result in data set [1], in data set [2], in data set [3] and in data set [4] was “Soluble” each time.
On to `COc1ccc(N2CCN(C(=O)CC3c4ccccc4C(=O)N3c3ccc([N+](=O)[O-])cn3)CC2)cc1.Cl` (stereo not given), for which the solubility result in data set [1], in data set [2], in data set [3] and in data set [4] was “Soluble” in each case. The Efficacy in data set [7] was 21%.
Consider `CN1CCN(C(=O)OC2c3nccnc3C(=O)N2c2ccc(Cl)cn2)CC1` (stereo not given) [ZOPICLONE], for which the Drug metabolism in data set [8] amounted to 50 %ID. Also, the Efficacy in data set [6] was 58%.
Take `CN1CCN(C(=O)CC2c3ccccc3C(=O)N2c2ccc(Cl)cn2)CC1.Cl` (stereo not given): the solubility entry in data set [1], in data set [2], in data set [3] and in data set [4] was “Soluble” in each case. In addition, the Efficacy in data set [6] was 18%.
Take `Cl.O=C(CC1c2ccccc2C(=O)N1c1ccc([N+](=O)[O-])cn1)N1CCN(c2ccccc2)CC1` (stereo not given): the solubility entry in data set [1], in data set [2], in data set [3] and in data set [4] was “Soluble” throughout. Moreover, the Efficacy in data set [7] came out at 27%.
`Cc1ccc(N2C(=O)c3ccccc3C2CC(=O)N2CCN(C)CC2)nc1.Cl` (stereo not given): the solubility entry in data set [1], in data set [2], in data set [3] and in data set [4] was “Soluble” each time. Further, in data set [6], the Efficacy amounted to 21%.

These data come from ChEMBL document CHEMBL3864135, “Synthesis and pharmacological evaluation of functionalized isoindolinones on GABA-activated chloride currents in rat cerebellum granule cells in culture” (Bioorg Med Chem Lett, 2016).
